These results are taken from ChEMBL document CHEMBL2440077, “Synthesis and antiprotozoal activity of dicationic 2,6-diphenylpyrazines and aza-analogues” (Bioorg Med Chem, 2013).

The structures appear in SMILES notation. The source made the active and inactive calls. No cut-off for these calls is given here.

Data set [1] deals with Liver. Kind of data set: Half life in Swiss Webster mouse liver S9 fraction by UV-HPLC analysis. In kind it is ADME, subcellular.
The test system of a further data set is L6. Kind of data set: Cytotoxicity against rat L6 cells assessed as cell viability after 70 hrs by Alamar blue assay. In kind it is cell-based. The following applies: L6, 70 h. In general terms: Resazurin is reduced to fluorescent resorufin, in cell work by metabolically active cells.
Data set [2] relates to Trypanosoma brucei rhodesiense. Kind of data set: Antitrypanosomal activity against Trypanosoma brucei rhodesiense STIB900 assessed as parasite growth inhibition after 70 hrs by Alamar blue assay. In kind it is functional, organism-based. As to conditions: STIB900, 70 h.
The test system of data set [3] is Plasmodium falciparum. The data set is described as follows: Antiplasmodial activity against Plasmodium falciparum K1 assessed as [3H]-hypoxanthine incorporation after 48 hrs by liquid scintillation counting analysis. In kind it is functional, organism-based.
Data set [4] deals with Liver. The data set is described as follows: Half life in mouse liver microsomes by UV-HPLC analysis. In kind it is ADME, Microsome. The procedure, abridged:
(§1)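 Substrate at 10 μM with 0.5 mg/ml pooled human or mouse liver microsomes, 0.5% DMSO, in 100 mM phosphate pH 7.4 with 3.3 mM MgCl2. After 5-min pre-equilibration at 37°C, 1 mM β-NADPH is added; triplicates.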

In another data set the test system is Liver microsomes. Kind of data set: Half life in human liver microsomes by UV-HPLC analysis. In kind it is ADME, Microsome. The procedure, abridged:
as §1
(Liver microsomes are vesicles of endoplasmic reticulum, rich in cytochrome P450 enzymes.)

The test system of data set [5] is Trypanosoma brucei rhodesiense. Kind of data set: Antitrypanosomal activity against Trypanosoma brucei rhodesiense STIB900 infected in NMRI mouse assessed as cured animal at 10 mg/kg, ip administered on day 3 post infection for 4 days measured up to 60 days. In kind it is functional, organism-based. Details: dose 10 mg/kg. The procedure, abridged:
(§2)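 Acute-stage mouse model: compound dosed daily for 4 days. A cure is a mouse surviving parasite-free for 60 days. Average days of survival also recorded.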

The subject of data set [6] is Trypanosoma brucei brucei. The data set is described as follows: Antitrypanosomal activity against Trypanosoma brucei brucei GVR35 infected in NMRI mouse assessed as mouse survival at 100 mg/kg, po administered on day 21 post infection for 5 days measured up to 180 days. In kind it is functional. The procedure, abridged: (§3)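 Oral dosing in the T. b. brucei GVR35 second-stage (CNS) mouse model, daily for 5 or 10 days. Cure means survival for more than 180 days after infection with no parasitemia relapse. Mean survival days are computed across mice with and without relapse.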

Data set [7] relates to Trypanosoma brucei brucei. The data set is described as follows: Antitrypanosomal activity against Trypanosoma brucei brucei GVR35 infected in NMRI mouse assessed as mouse survival at 100 mg/kg, po administered on day 21 post infection for 10 days measured up to 180 days. In kind it is functional. In short, it runs like this: as §3
The test system of data set [8] is Trypanosoma brucei brucei. The data set is described as follows: Antitrypanosomal activity against Trypanosoma brucei brucei GVR35 infected in NMRI mouse assessed as cured animal at 100 mg/kg, po administered on day 21 post infection for 5 days measured up to 180 days. In kind it is functional, organism-based. Details: dose 100 mg/kg. The procedure, abridged:
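Second-stage CNS model, oral dosing. A cure is survival beyond 180 days after infection without parasitemia relapse. Mean survival days are computed from mice with and without relapse. Reference diamidine control given once at 40 mg/kg ip.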

The test system of data set [9] is Trypanosoma brucei rhodesiense. Kind of data set: Antitrypanosomal activity against Trypanosoma brucei rhodesiense STIB900 infected in NMRI mouse assessed as mouse survival at 5 mg/kg, ip administered on day 3 post infection for 4 days measured up to 60 days. The following applies: route intraperitoneal. In kind it is functional.
For data set [10], the system named is Trypanosoma brucei rhodesiense. Kind of data set: Antitrypanosomal activity against Trypanosoma brucei rhodesiense STIB900 infected in NMRI mouse assessed as mouse survival at 20 mg/kg, ip administered on day 3 post infection for 4 days measured up to 60 days. In kind it is functional. As to conditions: route intraperitoneal.
Data set [11] has as its system Trypanosoma brucei rhodesiense. Kind of data set: Antitrypanosomal activity against Trypanosoma brucei rhodesiense STIB900 infected in NMRI mouse assessed as cured animal at 20 mg/kg, ip administered on day 3 post infection for 4 days measured up to 60 days. In kind it is functional, organism-based. Also on record: dose 20 mg/kg. In short, it runs like this:
as §2

Data set [12] has as its system Trypanosoma brucei rhodesiense. The data set is described as follows: Antitrypanosomal activity against Trypanosoma brucei rhodesiense STIB900 infected in NMRI mouse assessed as mouse survival at 100 mg/kg, ip administered on day 3 post infection for 4 days measured up to 60 days. In kind it is functional. The following applies: route intraperitoneal.
For data set [13], the system named is Trypanosoma brucei rhodesiense. Kind of data set: Antitrypanosomal activity against Trypanosoma brucei rhodesiense STIB900 infected in NMRI mouse assessed as cured animal at 100 mg/kg, ip administered on day 3 post infection for 4 days measured up to 60 days. In kind it is functional, organism-based. Also on record: dose 100 mg/kg. In short, it runs like this:
as §2

For data set [14], the system named is Trypanosoma brucei rhodesiense. Kind of data set: Antitrypanosomal activity against Trypanosoma brucei rhodesiense STIB900 infected in NMRI mouse assessed as cured animal at 5 mg/kg, ip administered on day 3 post infection for 4 days measured up to 60 days. In kind it is functional, organism-based. Also on record: dose 5 mg/kg. The procedure, abridged: as §2

For data set [15], the system named is Plasmodium falciparum. Kind of data set: Potency index, ratio of pentamidine IC50 to compound IC50 for Plasmodium falciparum K1. In kind it is functional.

The compound `N/C(=N\O)c1ccc(-c2cncc(-c3ccc(/C(N)=N/O)cn3)n2)nc1` returned a t1/2 in the data set on Liver [1] of 20 min. Further, the IC50 in the data set with L6 was greater than 196 µM; in data set [2] it was 90.6 µM; in the data set on Plasmodium falciparum [3], 7.01 µM.

As for `CO/N=C(\N)c1ccc(-c2cncc(-c3ccc(/C(N)=N\OC)nc3)n2)cn1`, the results for the t1/2 in the data set on Liver [4] and with Liver microsomes were 59 min and 14 min, respectively. The half-inhibitory concentration (IC50) in the data set with L6 was greater than 212 µM; in data set [2] it was 7.87 µM; in the data set with Plasmodium falciparum [3], 0.328 µM.

As to `CONC(=N)c1ccc(-c2ccc(-c3ccc(C(=N)NOC)cc3)o2)cc1` [PAFURAMIDINE], the values for the t1/2 in the data set on Liver [4] and in the data set with Liver microsomes were 150 min and 6.8 min, respectively. The result in data set [5] was Active. For the same compound, the MSD in data set [6] was greater than 167.8 days.

Regarding `CO/N=C(\N)c1ccc(-c2cncc(-c3ccc(/C(N)=N\OC)cc3)n2)cc1`, the t1/2 was 26 min with Liver [4] and 8.6 min in the data set with Liver microsomes. Further, the 50% inhibitory concentration (IC50) in the data set with L6 was 58.7 µM; in data set [2], 18.9 µM; in the data set with Plasmodium falciparum [3], 0.41 µM. Further, the MSD in data set [7] was greater than 180 days; in data set [6], greater than 173.8 days.

Regarding `N/C(=N\O)c1ccc(-c2cncc(-c3ccc(/C(N)=N/O)cc3)n2)cc1`, in the data set with Liver [1], the t1/2 was found to be 1.9 min. In addition, the IC50 came out at 2.9 µM in the data set with L6, 7.95 µM in [2] and 0.87 µM in the data set with Plasmodium falciparum [3]. Further, the result in data set [5] and in [8] was inactive. For the same compound, the MSD in data set [6] is 69 days.

Regarding `N/C(=N\O)c1ccc(-c2cncc(-c3ccc(/C(N)=N/O)cn3)n2)cc1`, in the data set with Liver [1], the t1/2 came to 30 min. Moreover, the half-inhibitory concentration (IC50) in the data set with L6 was 24.6 µM; in data set [2], 7.78 µM; with Plasmodium falciparum [3], 8.4 µM.

Regarding `N=C(N)c1ccc(-c2ccc(-c3ccc(C(=N)N)cn3)o2)cc1`, the results for the Survival in data set [9] and in data set [10] were greater than 54.5 days and greater than 60 days, respectively. Besides, in data set [11], the result was Active.

`N/C(=N\O)c1ccc(-c2cncc(-c3ccc(/C(N)=N\O)nc3)n2)cn1`: the t1/2 with Liver [1] was determined as 51 min. In addition, the 50% inhibitory concentration (IC50) in the data set on L6 is greater than 190 µM; in data set [2] it was 95.4 µM; with Plasmodium falciparum [3], 0.785 µM. For the same compound, the result in [8] was inactive. In addition, the MSD in [6] is 95.2 days.

Consider `N/C(=N\O)c1ccc(-c2cncc(-c3ccc(/C(N)=N/O)nc3)n2)cc1`, for which the t1/2 in the data set with Liver [1] turned out to be 36 min. Moreover, the IC50 is 5 µM in the data set with L6, 10.8 µM in data set [2] and 0.453 µM in the data set with Plasmodium falciparum [3].

Take `CO/N=C(\N)c1ccc(-c2cncc(-c3ccc(/C(N)=N\OC)cc3)n2)nc1`: the t1/2 with Liver [4] is on record as 210 min; with Liver microsomes it was 7.6 min. For the same compound, the IC50 with L6 was greater than 180 µM; in [2] it was 25.3 µM; in the data set with Plasmodium falciparum [3], 5.6 µM.

In the case of `N=C(NO)c1ccc(-c2ccc(-c3ccc(/C(N)=N\O)cc3)o2)cc1`, the t1/2 in the data set on Liver [1] came out at 29 min. The Survival in data set [12] amounted to 50 days. Besides, in data set [13], the result was inactive.

In the case of `CO/N=C(\N)c1ccc(-c2cncc(-c3ccc(/C(N)=N\OC)cc3)n2)cn1`, the t1/2 with Liver [4] was 35 min; with Liver microsomes it was 6.5 min. Moreover, the 50% inhibitory concentration (IC50) with L6 was greater than 185 µM; in [2], 194 µM; in the data set with Plasmodium falciparum [3] it was 0.453 µM.

Turning to `CO/N=C(\N)c1ccc(-c2cncc(-c3ccc(/C(N)=N\OC)cn3)n2)nc1`, the t1/2 stood at 200 min in the data set with Liver [4] and 70 min with Liver microsomes. Moreover, the IC50 with L6 worked out at 20.1 µM; in data set [2], 120 µM; in the data set with Plasmodium falciparum [3], 7.39 µM. The result in data set [8] was inactive. The MSD in data set [6] turned out to be 67.2 days.

For `CO/N=C(\N)c1ccc(-c2ccc(-c3ccc(/C(N)=N/OC)cn3)o2)cc1`, in data set [8], the outcome was Active. For the same compound, the MSD in data set [6] was greater than 180 days.

For the compound `Cc1cc(C(=N)N)ccc1-c1cncc(-c2ccc(C(=N)N)cc2C)n1`, the IC50 stood at 117 µM in the data set on L6, 0.462 µM in data set [2] and 0.323 µM in the data set on Plasmodium falciparum [3].

`N=C(N)c1ccc(-c2cncc(-c3ccc(C(=N)N)cc3F)n2)c(F)c1`: the IC50 with L6 was found to be 29.8 µM; in data set [2], 0.027 µM. In addition, in data set [9], the Survival is greater than 41 days. For the same compound, the result in [14] was inactive.

For `N=C(N)c1ccc(-c2ccc(-c3ccc(C(=N)N)cn3)o2)nc1`, in the data set with L6, the concentration for half-maximal inhibition (IC50) is 83 µM. Further, the Survival in data set [9] is greater than 49.5 days; in [10], greater than 60 days. Also, in data set [11], the result was Active.

As to `N=C(N)c1ccc(-c2cncc(-c3ccc(C(=N)N)nc3)n2)cc1`, the IC50 in the data set on L6 stood at 34.1 µM; in [2] it was 0.006 µM; in the data set on Plasmodium falciparum [3], 0.01 µM. The Survival in data set [9] is greater than 60 days.

On to `N=C(N)c1ccc(-c2cncc(-c3ccc(C(=N)N)cn3)n2)nc1`, for which the IC50 in the data set with L6 was found to be 139 µM; in data set [2], 0.037 µM; in the data set with Plasmodium falciparum [3], 0.031 µM. For the same compound, the Survival in data set [9] is greater than 53.75 days.

Consider `N=C(N)c1ccc(-c2cnc(-c3ccc(C(=N)N)cc3)cn2)cc1`, for which the Survival in [9] was determined as 36.5 days. Further, in data set [14], the outcome was inactive.

For `N=C(N)c1ccc(-c2ccc(-c3ccc(C(=N)N)cc3)o2)cc1` [FURAMIDINE], the results for the Survival in [9] and in [10] were greater than 46 days and greater than 57.75 days, respectively.

For the compound `N=C(N)c1ccc(-c2cncc(-c3ccc(C(=N)N)nc3)n2)cn1`, the values for the concentration for half-maximal inhibition (IC50) (in the data set on L6; in [2]; in the data set with Plasmodium falciparum [3]) were 24.4 µM, 0.0048 µM and 0.085 µM, respectively. Also, the Survival in data set [9] was greater than 36.5 days.

Turning to `N=C(N)c1ccc(-c2cncc(-c3ccc(C(=N)N)cn3)n2)cc1`, the half-inhibitory concentration (IC50) was found to be 117 µM in the data set with L6, 0.014 µM in [2] and 0.052 µM with Plasmodium falciparum [3]. Besides, the Survival in data set [9] was greater than 60 days. Besides, in data set [14], the result was Active.

With `N=C(N)c1ccc(-c2cncc(-c3ccc(C(=N)N)cc3)n2)cc1`, in the data set on Plasmodium falciparum [15], the “Ratio IC50” value is 5. In addition, the results for the IC50 (in the data set on L6; in [2]; with Plasmodium falciparum [3]) were 80.8 µM, 0.0058 µM and 0.01 µM, respectively. Besides, in [9], the Survival was greater than 53.5 days.

On to `CO/N=C(\N)c1ccc(-c2ccc(-c3ccc(/C(N)=N/OC)cn3)o2)nc1`, for which the result in data set [8] was Active. Besides, the MSD in data set [6] is greater than 180 days.

Usually IC50 stands for the concentration that gives 50% inhibition.
